Data as given in ChEMBL document CHEMBL1152591, “Design, synthesis and structure-activity relationship of 2-(3',4',5'-trimethoxybenzoyl)-benzo[b]furan derivatives as a novel class of inhibitors of tubulin polymerization” (Bioorg Med Chem, 2009).

Experiments:
[1] = tested on: HeLa; assay: Cytotoxicity against human HeLa cells after 2 days; assay type: functional, cell-based; conditions: 48 h
[2] = tested on: CCRF-CEM; assay: Cytotoxicity against human CEM cells after 2 days; assay type: functional, cell-based; conditions: 48 h
[3] = Cytotoxicity against human Molt4/C8 cells after 2 days; conditions: MOLT-4, 48 h
[4] = tested on: L1210; assay: Cytotoxicity against mouse L1210 cells after 2 days; assay type: functional, cell-based; conditions: L1210, 48 h
Method in brief: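 Cells were incubated with the compounds at 37 °C for two days, then counted on a Coulter counter. IC50 is the concentration that inhibits cell proliferation by 50%.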

[5] = tested on: FM3A; assay: Cytotoxicity against mouse FM3A0 cells after 2 days; assay type: functional, cell-based; conditions: 48 h
[6] = tested on: K562; assay: Cell cycle arrest in human K562 cells assessed as accumulation at G1 phase at 16 nM after 24 hrs by flow cytometry; assay type: functional
Method in brief: (§1)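 K562 leukaemia cells were cultured for 24 h with compound at one fixed concentration. DNA content per cell was measured by the standard propidium iodide procedure and flow cytometry. Proportions of cells in the sub-G0–G1 (apoptotic), G0–G1, S and G2–M peaks were compared with an untreated control.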

[7] = tested on: K562; assay: Cell cycle arrest in human K562 cells assessed as accumulation at sub-G0/G1 phase at 16 nM after 24 hrs by flow cytometry; assay type: functional; method in brief: as §1
[8] = organism: Bos taurus; assay: Displacement of [3H]colchicine from bovine tubulin at 5 uM
Method in brief: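 Reaction mixtures held 1 μM bovine brain tubulin, 5 μM [3H]colchicine and 5 μM test compound. Inhibition of radiolabelled colchicine binding to tubulin is expressed as percent inhibition.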

[9] = tested on: K562; assay: Cell cycle arrest in human K562 cells assessed as accumulation at S phase at 16 nM after 24 hrs by flow cytometry; assay type: functional; method in brief: as §1
[10] = tested on: K562; assay: Cell cycle arrest in human K562 cells assessed as accumulation at G2 phase at 16 nM after 24 hrs by flow cytometry; assay type: functional; method in brief: as §1
[11] = Inhibition of bovine tubulin polymerization; set-up: species or system Bos taurus
Method in brief: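 Purified bovine brain tubulin (10 μM) in glutamate buffer was preincubated with varying compound concentrations at 30 °C, then cooled to 0 °C. GTP was added and the mixture warmed to 30 °C in a recording spectrophotometer. Assembly was followed by turbidity.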

[12] = tested on: K562; assay: Cell cycle arrest in human K562 cells assessed as accumulation at G1 phase at 230 nM after 24 hrs by flow cytometry; assay type: functional; method in brief: as §1
[13] = tested on: K562; assay: Cell cycle arrest in human K562 cells assessed as accumulation at G2 phase at 230 nM after 24 hrs by flow cytometry; assay type: functional; method in brief: as §1
[14] = tested on: K562; assay: Cell cycle arrest in human K562 cells assessed as accumulation at sub-G0/G1 phase at 230 nM after 24 hrs by flow cytometry; assay type: functional; method in brief: as §1
[15] = tested on: K562; assay: Cell cycle arrest in human K562 cells assessed as accumulation at S phase at 230 nM after 24 hrs by flow cytometry; assay type: functional; method in brief: as §1
[16] = tested on: K562; assay: Cell cycle arrest in human K562 cells assessed as accumulation at G2 phase at 420 nM after 24 hrs by flow cytometry; assay type: functional
[17] = tested on: K562; assay: Cell cycle arrest in human K562 cells assessed as accumulation at S phase at 420 nM after 24 hrs by flow cytometry; assay type: functional
[18] = tested on: K562; assay: Cell cycle arrest in human K562 cells assessed as accumulation at G1 phase at 420 nM after 24 hrs by flow cytometry; assay type: functional
[19] = tested on: K562; assay: Cell cycle arrest in human K562 cells assessed as accumulation at sub-G0/G1 phase at 420 nM after 24 hrs by flow cytometry; assay type: functional
[20] = tested on: K562; assay: Cell cycle arrest in human K562 cells assessed as accumulation at sub-G0/G1 phase at 980 nM after 24 hrs by flow cytometry; assay type: functional; method in brief: as §1
[21] = tested on: K562; assay: Cell cycle arrest in human K562 cells assessed as accumulation at G2 phase at 980 nM after 24 hrs by flow cytometry; assay type: functional; method in brief: as §1
[22] = tested on: K562; assay: Cell cycle arrest in human K562 cells assessed as accumulation at S phase at 980 nM after 24 hrs by flow cytometry; assay type: functional; method in brief: as §1
[23] = tested on: K562; assay: Cell cycle arrest in human K562 cells assessed as accumulation at G1 phase at 980 nM after 24 hrs by flow cytometry; assay type: functional; method in brief: as §1

| Structure (SMILES) | IC50 [1] [nM] | IC50 [2] [nM] | IC50 [3] [nM] | IC50 [4] [nM] | IC50 [5] [nM] | also measured |
| --- | --- | --- | --- | --- | --- | --- |
| COc1ccc2cc(C(=S)c3cc(OC)c(OC)c(OC)c3)oc2c1 | 100 | 220 | 100 | 180 | 320 |  |
| COc1cc(C(=O)c2cc3cc(Cl)ccc3o2)cc(OC)c1OC | > 10000 | > 10000 | > 10000 | > 10000 | > 10000 |  |
| COc1cc(C(=O)c2cc3cccc(O)c3o2)cc(OC)c1OC | > 10000 | > 10000 | > 10000 | > 10000 | > 10000 |  |
| CCOc1ccc2c(C)c(C(=O)c3cc(OC)c(OC)c(OC)c3)oc2c1 | 6.3 | 2.8 | 1.2 | 2 | 2.8 | Activity [6]: 3.67%; Activity [7]: 13.24%; Activity [8]: 96%; Activity [9]: 25.34%; Activity [10]: 70.99%; IC50 [11]: 430 nM |
| COc1cc(C(=O)c2cc3ccc(O)cc3o2)cc(OC)c1OC | > 10000 | > 10000 | > 10000 | > 10000 | > 10000 |  |
| COc1ccc2oc(C(=O)c3cc(OC)c(OC)c(OC)c3)cc2c1 | > 10000 | > 10000 | 9400 | > 10000 | > 10000 |  |
| COc1ccc2c(N(C)C)c(C(=O)c3cc(OC)c(OC)c(OC)c3)oc2c1 |  |  | 48 |  |  |  |
| COc1cc(C(=O)c2cc3ccccc3o2)cc(OC)c1OC |  | > 10000 | 8000 | > 10000 | > 10000 |  |
| COc1ccc(/C=C\c2cc(OC)c(OC)c(OC)c2)cc1O |  |  |  |  |  | Activity [8]: 99% |
| COc1ccc2oc(C(=O)c3cc(OC)c(OC)c(OC)c3)c(C)c2c1 |  | 400 | 1900 | 2300 | 4400 | Activity [12]: 1.44%; Activity [13]: 58.18%; Activity [14]: 18.18%; Activity [8]: 65%; Activity [15]: 40.38%; IC50 [11]: 1200 nM |
| COc1cc(C(=O)c2cc3ccc(OC)c(O)c3o2)cc(OC)c1OC | > 10000 | > 10000 | > 10000 | > 10000 | > 10000 |  |
| COc1ccc2c(N)c(C(=O)c3cc(OC)c(OC)c(OC)c3)oc2c1 |  |  | 140 |  |  |  |
| COc1ccc2cc(C(OC)c3cc(OC)c(OC)c(OC)c3)oc2c1 (stereo unspecified) | 4400 | > 10000 | > 10000 | > 10000 | > 10000 |  |
| COc1ccc2c3c(oc2c1)C(=O)c1cc(OC)c(OC)c(OC)c1-3 | > 10000 | > 10000 | > 10000 | > 10000 | > 10000 |  |
| COc1cc2cc(C(=O)c3cc(OC)c(OC)c(OC)c3)oc2cc1OC | 570 | 1900 | 770 | 1800 | 1200 |  |
| COc1cc(C(=O)c2cc3cc(Br)ccc3o2)cc(OC)c1OC | > 10000 | > 10000 | > 10000 | > 10000 | > 10000 |  |
| COc1cc(C(=O)c2cc3cccc(OC)c3o2)cc(OC)c1OC | > 10000 | > 10000 | 7800 | > 10000 | > 10000 |  |
| COc1cc(C(=O)c2cc3cc(OC)c(OC)c(OC)c3o2)cc(OC)c1OC | > 10000 | > 10000 | > 10000 | > 10000 | > 10000 |  |
| COc1cc(C(=O)c2oc3cc(O)ccc3c2C)cc(OC)c1OC | 260 | 4300 | 1300 | > 10000 | > 10000 |  |
| COc1cc(C(=O)c2cc3cc(O)ccc3o2)cc(OC)c1OC | > 10000 | > 10000 | > 10000 | > 10000 | > 10000 |  |
| COc1ccc2cc(Cc3cc(OC)c(OC)c(OC)c3)oc2c1 | 680 | 1500 | 770 | 2300 | 2600 |  |
| COc1cc(C(=O)c2cc3cc(C)ccc3o2)cc(OC)c1OC | > 10 | 7200 | 2500 | 7100 | 8400 |  |
| COc1cc(C(=O)c2oc3ccccc3c2C)cc(OC)c1OC | 890 | 2000 | 1300 | 2100 | 2100 |  |
| COc1cc(C(=O)c2oc3cccc(OC)c3c2C)cc(OC)c1OC | 340 | 490 | 200 | 590 | 570 | Activity [16]: 50.2%; Activity [17]: 42.1%; Activity [8]: 66%; Activity [18]: 7.7%; Activity [19]: 21.24%; IC50 [11]: 1800 nM |
| COc1cc(C(=O)c2cc3c(OC)cccc3o2)cc(OC)c1OC | 410 | 870 | 360 | 410 | 550 | Activity [20]: 20.71%; Activity [21]: 58.46%; Activity [22]: 37.4%; Activity [8]: 76%; Activity [23]: 4.14%; IC50 [11]: 1100 nM |
| COc1cc(C(=O)c2oc3c(OC)cccc3c2C)cc(OC)c1OC | 530 | 2400 | 400 | 1700 | 1700 |  |
| COc1ccc2cc(C(=O)c3cc(OC)c(OC)c(OC)c3)oc2c1 | 110 | 70 | 59 | 90 | 100 | Activity [16]: 59.11%; Activity [17]: 39.06%; Activity [8]: 79%; Activity [18]: 1.83%; Activity [19]: 16.36%; IC50 [11]: 700 nM |
| COc1ccc2cc(C(O)c3cc(OC)c(OC)c(OC)c3)oc2c1 (stereo unspecified) | > 10000 | > 10000 | 3000 | > 10000 | 7010 |  |
